Experimental data reported in PMC8320079 (ACS Omega, 2021).
Where “and” joins values, the source holds several entries; their conditions need not be identical. Equal entries are not always repeated.

Columns and labels:
[1] = system: peripheral blood mononuclear cells (PBMCs); assay: MTT-based cell viability assay, normal cells; settings: for IC50: PBMCs (normal cells), 24 h, mean ± S.D.
Procedure, shortened: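 Nontumorigenic PBMCs were exposed 24 h to test compound at 0 and 0.01–400 μM in PBS (pH 7.4), using the same culture and dosing conditions as the tumour lines. MTT formazan was read at 570 nm. Percent cytotoxicity was plotted against log concentration, and IC50 taken from a nonlinear fit (bottom and top asymptotes, centre, Hill slope). Cisplatin reference; mean ± S.D.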

[2] = system: Dalton's lymphoma (DL) cells; assay: MTT-based cell viability assay, DL cells; settings: for SI PBMC/DL: selectivity index IC50 (PBMC)/IC50 (DL); for IC50: DL cells, MTT, 24 h, mean ± S.D.
Procedure, shortened: (§1)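 Test compound dilutions in PBS (pH 7.4), 0 and 0.01–100 μM, applied for 24 h. DL cells were grown in RPMI-1640 with 10% FBS and antibiotics at 37 °C, 5% CO2, and subcultured at 80% confluency. Formazan was read at 570 nm. IC50 came from a four-parameter nonlinear fit of % cytotoxicity versus log concentration. Cisplatin reference; mean ± S.D., n = 3. SI = IC50(PBMC)/IC50(DL or EAC); PBMCs were tested at 0.01–400 μM.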

[3] = system: Ehrlich ascites carcinoma (EAC) cells; assay: MTT-based cell viability assay, EAC cells; settings: for SI PBMC/EAC: selectivity index IC50 (PBMC)/IC50 (EAC); for IC50: EAC cells, MTT, 24 h, mean ± S.D.
Procedure, shortened: as §1

[4] = DMSO-d6 stability study by 31P{1H} and 1H NMR; type: physicochemical; settings: for stability over time in DMSO-d6: 31P{1H} and 1H NMR at time intervals over 6 h
[5] = Solubility noted as property of the isolated complex; type: physicochemical; settings: qualitative
[6] = system: EAC cell line; assay: Apoptosis, AO/EB dual staining, EAC cells; type: cell-based; settings: 24 h
Procedure, shortened: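 Cells (1 × 10^6) exposed 24 h to test compound at 0.01, 0.1, 0.5, 1, 5 and 10 μM; washed twice with PBS (pH 7.4); stained 5 min in a dark cold room with acridine orange and ethidium bromide, 100 μg/mL each in PBS. Fluorescence microscopy in three replicates, about 1000 cells counted per group; orange/red nuclei scored as apoptotic (%). Cisplatin reference; mean ± S.D., n = 3, one-way ANOVA.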

[7] = system: DL cell line; assay: Apoptosis, AO/EB dual staining, DL cells; type: cell-based; settings: 24 h

Compound | IC50 [1] | SI PBMC/DL [2] | SI PBMC/EAC [3] | stability over time in DMSO-d6 [4] | stability in DMSO (properties line of the synthesis) [4] | solubility in DMSO [5] | apoptosis-inducing ability [6] | cytotoxicity in normal cells, in words ([1]; PBMCs) | IC50 [2] | IC50 [3] | apoptosis-inducing ability [7]
Cc1ccc(C(C)C)cc1.[Cl][Os-]([Cl])[P+](c1ccccc1)(c1ccccc1)c1ccccc1 [Compound 3, [OsCl2(η^6-p-cymene)(PPh3)]] | 149.9 ± 1.2 µM | 1.33 | 1.22 |  |  |  |  |  |  |  | 
Cc1ccc(C(C)C)cc1.[Cl][Ge-]([Cl])[Cl].[Cl][Os-]1[P+](c2ccccc2)(c2ccccc2)C[P+]1(c1ccccc1)c1ccccc1 [Compound 8, [OsCl(η^6-p-cymene)(κ^2-dppm)]^+GeCl3^–] | 161 ± 2.8 µM | 19.42 | 8.86 | some decomposition of the complex occurs | somewhat stable in DMSO | sparingly soluble | inducing apoptotic cell death | negligible cytotoxicity | 8.3 ± 0.05 µM | 18.2 ± 0.05 µM | stronger apoptosis-inducing ability than the rest of the tested compounds
Cc1ccc(C(C)C)cc1.[Cl][Os-]1[P+](c2ccccc2)(c2ccccc2)C[P+]1(c1ccccc1)c1ccccc1.[Cl][Sn-]([Cl])[Cl] [Compound 10, [OsCl(η^6-p-cymene)(κ^2-dppm)]^+SnCl3^–] | 145 ± 1.8 µM | 9.18 | 6.78 | stable in DMSO-d6 for as long as 6 h | stable in DMSO | readily soluble |  |  | 15.8 ± 0.05 µM | 21.4 ± 0.57 µM | 
N.N.[Cl][Pt][Cl] [cisplatin, reference compound] | 15.04 ± 0.05 µM | 79.2 and 79.15 | 40.64 |  |  |  |  |  | 0.19 ± 0.07 µM | 0.37 ± 0.1 µM | 
[OsCl(η^6-p-cymene)(PPh3)(GeCl3)] [Compound 7] | 397.6 ± 3.5 µM | 4.28 | 3.83 | somewhat less stable in DMSO-d6 | unstable in DMSO | sparingly soluble |  |  | 93 ± 2.8 µM |  | 
[OsCl(η^6-p-cymene)(PPh3)(SnCl3)] [Compound 11] |  | 6.72 | 4.90 |  |  | soluble in DMSO |  |  | 63.7 ± 1.3 µM | 87.3 ± 1.6 µM | 
